# Experimental data: ChEMBL document CHEMBL1123278, “Synthesis and dopaminergic activity of trans-6-methyl-7a,8,9,10,11,11a-hexahydro-7H-pyrrolo[3,2,1-gh]- 4,7-phenanthroline and trans-1,2,3,4,4a,5,6,10b-octahydro-4,7-phenanthroline derivatives” (J Med Chem, 1986)
# Tests used:
# Rattus norvegicus [1] = experiment: Compound was tested for inhibiting prolactin release at the 0.0456 mg/kg dose levels; format: functional
# Method in brief: (§1)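 Adult male Wistar rats (250–300 g) were caged singly with food and water ad libitum. Each rat got reserpine pretreatment, 2.5 mg/rat ip (2.5 mg/mL), 18 h before the drug. Drugs were dissolved in distilled water at 1 mL/kg ip; saline controls were run. Serum (100 µL, duplicate) was assayed by NIADDK prolactin RIA, expressed as ng RP3/mL. Results were given as % inhibition versus controls, mean ± standard error, 5–10 rats/group.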
# Rattus norvegicus [2] = experiment: Compound was tested for inhibiting prolactin release at the 0.456 mg/kg dose levels; format: functional; method in brief: as §1
# Rattus norvegicus [3] = experiment: Compound was tested for inhibiting prolactin release at the 4.56 mg/kg dose levels 1 hr after ip administration; format: functional; conditions: route intraperitoneal
# Method in brief: (§2)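 Time course in reserpine-pretreated male Wistar rats (250–300 g), given reserpine 2.5 mg/rat ip 18 h before dosing. The drug was given ip in distilled water (1 mL/kg), and rats were killed 1, 3 or 6 h later, with saline controls at each time. Serum prolactin was measured by duplicate NIADDK RIA (ng RP3/mL) and reported as % inhibition versus controls, mean ± standard error, 6–10 rats/group.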
# Rattus norvegicus [4] = experiment: Compound was tested for inhibiting prolactin release at the 4.56 mg/kg dose levels 3h after ip administration; format: functional; conditions: route intraperitoneal; method in brief: as §2
# Rattus norvegicus [5] = experiment: Compound was tested for inhibiting prolactin release at the 4.56 mg/kg dose levels 6 hr after ip administration; format: functional; conditions: route intraperitoneal; method in brief: as §2
# [6] = Compound was evaluated for its acute toxicity in rat; format: organism-based; conditions: in vivo
# Method in brief: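 Male Wistar rats (200–250 g), 50 per substance, given single ip doses at five dose levels with 10 rats per dose. Deaths were followed for up to 14 days. LD50 was estimated by the Weil method, with 95% confidence limits.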
# Rattus norvegicus [7] = experiment: Dopaminergic activity, ability to lower serum prolactin levels 1 hr after intraperitoneal administration of compound (4.56 mg/kg); format: functional, organism-based; method in brief: as §2
# Rattus norvegicus [8] = experiment: Compound at the 4.56 mg/kg dose levels was evaluated for its ability to lower serum prolactin levels 3h after intraperitoneal administration; format: functional, organism-based; parameters: dose 4.56 mg/kg; method in brief: as §2
# Rattus norvegicus [9] = experiment: Dopaminergic activity, ability to lower serum prolactin levels after intraperitoneal administration of compound (0.0456 mg/k); format: functional, organism-based; method in brief: as §1
# Rattus norvegicus [10] = experiment: Dopaminergic activity, ability to lower serum prolactin levels after intraperitoneal administration of compound (0.456 mg/kg); format: functional, organism-based; method in brief: as §1
# Rattus norvegicus [11] = experiment: Compound at the 4.56 mg/kg dose levels was evaluated for its ability to lower serum prolactin levels 6 hr after intraperitoneal administration; format: functional, organism-based; parameters: dose 4.56 mg/kg; method in brief: as §2
# Rattus norvegicus [12] = experiment: Dopaminergic activity, ability to lower serum prolactin levels after intraperitoneal administration of compound (11.2 mg/kg) in rats; format: functional, organism-based; method in brief: as §1
# Rattus norvegicus [13] = experiment: Compound was tested for inhibiting prolactin release at the 103.3 mg/kg dose levels; format: functional; method in brief: as §1
# Rattus norvegicus [14] = experiment: Dopaminergic activity, ability to lower serum prolactin levels after intraperitoneal administration of compound (103.3 mg/kg); format: functional, organism-based; method in brief: as §1
# Rattus norvegicus [15] = experiment: Compound was tested for inhibiting prolactin release at 0.833 mg/kg dose levels; format: functional; method in brief: as §1
# Rattus norvegicus [16] = experiment: Compound was tested for inhibiting prolactin release at the 4.165 mg/kg dose levels; format: functional; method in brief: as §1
# Rattus norvegicus [17] = experiment: Compound was tested for inhibiting prolactin release at the 8.33 mg/kg dose levels; format: functional; method in brief: as §1
# Rattus norvegicus [18] = experiment: Dopaminergic activity, ability to lower serum prolactin levels after intraperitoneal administration of compound (4.165 mg/kg); format: functional, organism-based; method in brief: as §1
# Rattus norvegicus [19] = experiment: Dopaminergic activity, ability to lower serum prolactin levels after intraperitoneal administration of compound (8.33 mg/kg); format: functional, organism-based; method in brief: as §1
# Rattus norvegicus [20] = experiment: Dopaminergic activity, ability to lower serum prolactin levels after intraperitoneal administration of compound (0.833 mg/kg); format: functional, organism-based; method in brief: as §1
# Rattus norvegicus [21] = experiment: Dopaminergic activity, ability to lower serum prolactin levels after intraperitoneal administration of compound (0.001 mg/kg) in rats; format: functional, organism-based; method in brief: as §1
# Rattus norvegicus [22] = experiment: Dopaminergic activity, ability to lower serum prolactin levels after intraperitoneal administration of compound (0.01 mg/kg) in rats; format: functional, organism-based; method in brief: as §1
# Rattus norvegicus [23] = experiment: Dopaminergic activity, ability to lower serum prolactin levels after intraperitoneal administration of compound (0.1 mg/kg) in rats; format: functional, organism-based; method in brief: as §1
# Rattus norvegicus [24] = experiment: Compound was tested for the percent prolactin inhibiting activity at the 0.001 mg/kg dose levels; format: functional
# Method in brief: (§3)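 Adult male Wistar rats (250-300 g), individually caged, food and water ad libitum, pretreated ip with reserpine 2.5 mg/rat 18 h before dosing to keep prolactin high. Single ip dose in distilled water (1 mL per kg); controls received isotonic saline. Serum prolactin measured by radioimmunoassay in duplicate, 100 μL serum, as ng rat prolactin RP3/mL; % inhibition versus saline controls.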
# Rattus norvegicus [25] = experiment: Compound was tested for the percent prolactin inhibiting activity at the 0.01 mg/kg dose levels; format: functional; method in brief: as §3
# Rattus norvegicus [26] = experiment: Compound was tested for the percent prolactin inhibiting activity at the 0.1 mg/kg dose levels; format: functional; method in brief: as §3
# Rattus norvegicus [27] = experiment: Dopaminergic activity, ability to lower serum prolactin levels after intraperitoneal administration of compound (34.7 mg/kg); format: functional, organism-based; method in brief: as §1
# Rattus norvegicus [28] = experiment: Compound was tested for inhibiting prolactin release at the 50.0 mg/kg dose levels; format: functional; method in brief: as §1
# Rattus norvegicus [29] = experiment: Dopaminergic activity, ability to lower serum prolactin levels after intraperitoneal administration of compound (50.0 mg/kg); format: functional, organism-based; method in brief: as §1
smiles,measurement,setting,value
CCCN1CCC[C@@H]2c3cccnc3CC[C@H]21,inhibition in vivo at 0.0456 mg/kg,Rattus norvegicus [1],27.5%
same,inhibition in vivo at 0.456 mg/kg,Rattus norvegicus [2],47.3%
same,inhibition in vivo at 4.56 mg/kg,Rattus norvegicus [3],85%
same,inhibition in vivo at 4.56 mg/kg,Rattus norvegicus [4],70%
same,inhibition in vivo at 4.56 mg/kg,Rattus norvegicus [5],41.8%
same,LD50,[6],183 mg/kg
same,Level,Rattus norvegicus [7],2.5 ng/mL
same,Level,Rattus norvegicus [8],4.6 ng/mL
same,Level,Rattus norvegicus [9],12.1 ng/mL
same,Level,Rattus norvegicus [10],8.8 ng/mL
same,Level,Rattus norvegicus [11],9.6 ng/mL
Cc1cn2cccc3c2c1C[C@@H]1[C@@H]3CCCN1C,LD50,[6],45 mg/kg
same,Level,Rattus norvegicus [12],18.9 ng/mL
CCCN1CCC[C@@H]2c3cccn4cc(C)c(c34)C[C@H]21,inhibition in vivo at 103.3 mg/kg,Rattus norvegicus [13],38.9%
same,LD50,[6],413 mg/kg
same,Level,Rattus norvegicus [14],10.2 ng/mL
CCN1CCC[C@@H]2c3cccn4cc(C)c(c34)C[C@H]21,inhibition in vivo at 0.833 mg/kg,Rattus norvegicus [15],34.7%
same,inhibition in vivo at 4.165 mg/kg,Rattus norvegicus [16],71.3%
same,inhibition in vivo at 8.33 mg/kg,Rattus norvegicus [17],80.2%
same,LD50,[6],228 mg/kg
same,Level,Rattus norvegicus [18],4.7 ng/mL
same,Level,Rattus norvegicus [19],3.3 ng/mL
same,Level,Rattus norvegicus [20],10.9 ng/mL
CC(C)C[C@H]1C(=O)N2CCC[C@H]2[C@]2(O)O[C@](NC(=O)[C@@H]3C=C4c5cccc6[nH]c(Br)c(c56)C[C@H]4N(C)C3)(C(C)C)C(=O)N12 [BROMOCRIPTINE],Level,Rattus norvegicus [21],12.7 ng/mL
same,Level,Rattus norvegicus [22],6.6 ng/mL
same,Level,Rattus norvegicus [23],1.6 ng/mL
same,inhibition in vivo at 0.001 mg/kg,Rattus norvegicus [24],23.9%
same,inhibition in vivo at 0.01 mg/kg,Rattus norvegicus [25],60.4%
same,inhibition in vivo at 0.1 mg/kg,Rattus norvegicus [26],90.4%
CCCN1CCC[C@H]2c3cccnc3CC[C@H]21,LD50,[6],139 mg/kg
same,Level,Rattus norvegicus [27],19.3 ng/mL
CN1CCC[C@H]2c3cccnc3CC[C@H]21,inhibition in vivo at 50 mg/kg,Rattus norvegicus [28],14.3%
same,LD50,[6],200 mg/kg
same,Level,Rattus norvegicus [29],14.3 ng/mL
